From ChEMBL document CHEMBL1134044, “Beneficial effects of different flavonoids, on functional recovery after ischemia and reperfusion in isolated rat heart” (2001)

What was measured:
Type in all cases: functional, Muscle tissue
Rattus norvegicus [1] = organism: Rattus norvegicus; experiment: Effect of compound on catalase measured as disappearance of H2O2 in isolated rat heart muscle subjected to global ischemia
Summary of the method: (§1)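 Isolated rat hearts: 10 min initial perfusion, then 15 min recirculating Krebs with drug (diluted from 10⁻² M DMSO stock; final DMSO 0.01% v/v, matched in controls), 30 min global ischemia, then 30 min reperfusion with the same regime. Hearts were homogenized and frozen in liquid nitrogen. Enzymes were assayed in the centrifuged supernatant, normalized […]; mean ± S.D.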

Rattus norvegicus [2] = organism: Rattus norvegicus; experiment: Superoxide dismutase activity measured as inhibition of Cytochrome C reduction by 50% in isolated rat heart muscle subjected to global ischemia; summary of the method: as §1
Rattus norvegicus [3] = organism: Rattus norvegicus; experiment: Effect of compound on Glutathione peroxidase measured as disappearance of NADPH in isolated rat heart muscle subjected to global ischemia; summary of the method: as §1

SMILES | Activity (Rattus norvegicus [1]) | Activity (Rattus norvegicus [2]) | Activity (Rattus norvegicus [3])
CC(C)(C)c1cc(/C=C2\C(=O)c3ccc(O)cc3OC2c2cc(C(C)(C)C)c(O)c(C(C)(C)C)c2)cc(C(C)(C)C)c1O (stereo not drawn) | 21 U (mg of protein)-1 | 8935 U (mg of protein)-1 | 1906 U (mg of protein)-1
Cc1cc(C(C)(C)C)c(O)c(C(C)(C)C)c1 [BUTYLATED HYDROXYTOLUENE] | 20 U (mg of protein)-1 | 9636 U (mg of protein)-1 | 1803 U (mg of protein)-1
C[C@@H]1O[C@@H](OC[C@H]2O[C@@H](Oc3c(-c4ccc(O)c(O)c4)oc4cc(O)cc(O)c4c3=O)[C@H](O)[C@@H](O)[C@@H]2O)[C@H](O)[C@H](O)[C@H]1O [RUTIN] | 21 U (mg of protein)-1 | 9077 U (mg of protein)-1 | 1829 U (mg of protein)-1
CC(C)(C)c1cc(-c2cc(=O)c3ccc(O)cc3o2)cc(C(C)(C)C)c1O | 21 U (mg of protein)-1 | 8433 U (mg of protein)-1 | 1982 U (mg of protein)-1
CC(C)(C)c1cc(/C=C/C(=O)c2ccc(O)cc2O)cc(C(C)(C)C)c1O | 20 U (mg of protein)-1 | 8740 U (mg of protein)-1 | 1879 U (mg of protein)-1
Oc1ncnc2[nH]ncc12 [ALLOPURINOL] | 21 U (mg of protein)-1 | 9800 U (mg of protein)-1 | 1912 U (mg of protein)-1
